In ChEMBL document CHEMBL1128479, “Synthesis and structure-activity relationships of stilbene retinoid analogs substituted with heteroaromatic carboxylic acids” (J Med Chem, 1995):

Columns and labels:
[1] = molecular target: T1, Retinoic acid receptor beta (Homo sapiens, UniProt P10826); experiment: Transcriptional activation of Retinoic acid receptor RAR beta
T1 sequence (P10826 whole entry): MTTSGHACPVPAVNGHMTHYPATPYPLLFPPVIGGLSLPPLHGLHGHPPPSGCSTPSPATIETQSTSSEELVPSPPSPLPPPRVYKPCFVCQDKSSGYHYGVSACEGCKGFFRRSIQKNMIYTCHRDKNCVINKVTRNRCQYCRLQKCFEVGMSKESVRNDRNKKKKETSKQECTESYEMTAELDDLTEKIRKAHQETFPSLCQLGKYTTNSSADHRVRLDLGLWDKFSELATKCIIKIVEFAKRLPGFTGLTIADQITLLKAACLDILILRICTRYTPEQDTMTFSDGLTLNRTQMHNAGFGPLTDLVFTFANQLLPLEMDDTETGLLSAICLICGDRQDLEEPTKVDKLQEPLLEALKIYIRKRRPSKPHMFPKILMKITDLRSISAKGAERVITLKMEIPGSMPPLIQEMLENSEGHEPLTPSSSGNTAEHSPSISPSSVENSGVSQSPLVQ

[2] = molecular target: T2, Retinoic acid receptor RXR-alpha (Homo sapiens, UniProt P19793); experiment: Transcriptional activation of Retinoid X receptor RXR alpha
T2 sequence (P19793 whole entry): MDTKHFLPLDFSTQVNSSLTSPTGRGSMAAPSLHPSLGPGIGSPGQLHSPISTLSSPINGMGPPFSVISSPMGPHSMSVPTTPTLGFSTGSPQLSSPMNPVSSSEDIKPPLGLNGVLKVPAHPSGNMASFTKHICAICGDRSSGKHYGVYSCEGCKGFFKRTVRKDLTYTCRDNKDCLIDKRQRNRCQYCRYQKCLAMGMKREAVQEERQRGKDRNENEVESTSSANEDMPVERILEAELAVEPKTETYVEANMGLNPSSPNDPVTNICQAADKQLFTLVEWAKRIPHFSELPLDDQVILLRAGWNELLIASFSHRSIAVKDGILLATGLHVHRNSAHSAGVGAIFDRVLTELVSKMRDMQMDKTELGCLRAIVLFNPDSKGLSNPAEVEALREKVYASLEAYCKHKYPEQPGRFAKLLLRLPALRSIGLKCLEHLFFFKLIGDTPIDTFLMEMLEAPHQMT

[3] = molecular target: T3, Retinoic acid receptor alpha (Homo sapiens, UniProt P10276); experiment: Transcriptional activation of Retinoic acid receptor RAR alpha
T3 sequence (P10276 whole entry): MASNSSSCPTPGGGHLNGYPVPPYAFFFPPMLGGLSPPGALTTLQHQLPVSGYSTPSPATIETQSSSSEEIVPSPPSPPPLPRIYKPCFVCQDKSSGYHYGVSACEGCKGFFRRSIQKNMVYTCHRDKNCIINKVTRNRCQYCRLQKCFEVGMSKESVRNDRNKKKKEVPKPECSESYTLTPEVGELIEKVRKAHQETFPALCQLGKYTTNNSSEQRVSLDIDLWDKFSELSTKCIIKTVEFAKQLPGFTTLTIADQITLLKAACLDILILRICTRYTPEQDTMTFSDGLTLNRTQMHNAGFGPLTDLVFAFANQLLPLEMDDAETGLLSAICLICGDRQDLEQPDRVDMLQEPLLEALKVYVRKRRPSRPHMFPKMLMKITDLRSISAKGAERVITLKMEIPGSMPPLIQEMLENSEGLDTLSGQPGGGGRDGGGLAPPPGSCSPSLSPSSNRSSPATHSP

Mus musculus [4] = organism: Mus musculus; experiment: In vitro inhibition of chondrogenesis in mouse embryo limb bud cells; assay type: functional, cell-based
Procedure, shortened: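 Micromass cultures of day 11 mouse embryo forelimb bud cells (trypsin-EDTA dissociated, 200 000 cells/spot) in Eagle's MEM + 10% FBS. Retinoids 0.01 ng/mL–10 μg/mL (0.03 nM–30 μM) were added 24 h after plating, with ethanol vehicle (<1%). Cultures ended at 96 h, formalin/cetylpyridinium fixed, and cartilage nodules counted by image scan. Four replicates per concentration; IC50 from logarithmic curve fit.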

Mus musculus [5] = organism: Mus musculus; experiment: Inhibition of tumor-promoter-induced ornithine decarboxylase in TPA-treated female hairless mice; assay type: functional
Procedure, shortened: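 Retinoids were applied dorsally in 100 μL acetone 1 h before TPA (40 nmol/mouse in acetone). Mice were killed 4 h later, epidermis scraped after 55 °C for 30 s, and homogenate supernatant assayed for ODC by 14CO2 release (benzethonium hydroxide trap). Activity was normalized to protein.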

[6] = molecular target: T4, Retinoic acid receptor gamma (Homo sapiens, UniProt P13631); experiment: Transcriptional activation of Retinoic acid receptor RAR gamma
T4 sequence (P13631 whole entry): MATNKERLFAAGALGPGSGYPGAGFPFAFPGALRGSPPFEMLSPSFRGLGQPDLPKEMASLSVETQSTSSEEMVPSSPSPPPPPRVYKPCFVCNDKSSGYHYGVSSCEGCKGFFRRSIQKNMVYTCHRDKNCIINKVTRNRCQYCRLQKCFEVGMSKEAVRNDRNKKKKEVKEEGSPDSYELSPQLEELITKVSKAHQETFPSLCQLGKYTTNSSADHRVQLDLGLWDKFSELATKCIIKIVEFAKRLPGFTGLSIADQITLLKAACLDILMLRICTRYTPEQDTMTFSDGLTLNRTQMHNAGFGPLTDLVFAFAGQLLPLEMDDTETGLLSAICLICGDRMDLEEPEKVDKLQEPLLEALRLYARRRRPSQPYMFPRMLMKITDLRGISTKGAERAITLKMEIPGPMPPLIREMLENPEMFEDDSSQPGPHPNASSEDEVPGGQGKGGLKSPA

HL-60 = experiment: Transglutaminase activity in HL-60 cdm-1 cells; assay type: functional, cell-based; conditions: Homo sapiens
Procedure, shortened: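 Log-phase cells in RPMI 1640 with insulin/transferrin/selenide were pretreated with 1.25% DMSO for 18 h, then resuspended with retinoid or 0.1% ethanol control for 24 h. Lysate Tgase was measured as Ca2+-dependent [3H]putrescine conjugation to N,N-dimethylcasein.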

## C/C(=C\c1cc(C(=O)O)cs1)c1cc2c(cc1C)C(C)(C)CCC2(C)C
[1]
  EC50: > 10000 nM
[2]
  EC50: 201 nM
[3]
  EC50: > 10000 nM
Mus musculus [4]
  IC50: 63 nM
Mus musculus [5]
  IC80: > 300 nmol
[6]
  EC50: > 10000 nM
HL-60
  EC50: 20 nM

## C/C(=C\c1csc(C(=O)O)c1)c1cc2c(cc1C)C(C)(C)CCC2(C)C
[1]
  EC50: 1080 nM
[2]
  EC50: 112 nM
[3]
  EC50: > 10000 nM
[6]
  EC50: > 10000 nM

## CC1=C(/C=C/C(C)=C/C=C/C(C)=C/C(=O)O)C(C)(C)CCC1 [TRETINOIN]
Mus musculus [4]
  IC50: 31 nM
Mus musculus [5]
  IC80: 1.4 nmol
HL-60
  EC50: 5 nM

## C/C(=C\c1ccc(C(=O)O)cn1)c1cc2c(cc1C)C(C)(C)CCC2(C)C
[1]
  EC50: 21 nM
[2]
  EC50: 105 nM
[3]
  EC50: 2690 nM
[6]
  EC50: 374 nM

## CC1=C(/C=C/C(C)=C\C=C\C(C)=C\C(=O)O)C(C)(C)CCC1 [ALITRETINOIN]
Mus musculus [4]
  IC50: 58 nM
Mus musculus [5]
  IC80: 3.6 nmol
HL-60
  EC50: 2 nM

## C/C(=C\c1cccc(C(=O)O)c1)c1cc2c(cc1C)C(C)(C)CCC2(C)C
[1]
  EC50: > 10000 nM
[2]
  EC50: > 10000 nM
[3]
  EC50: > 10000 nM
[6]
  EC50: > 10000 nM

## C/C(=C\c1ccc(C(=O)O)cc1)c1cc2c(cc1C)C(C)(C)CCC2(C)C
Mus musculus [4]
  IC50: 8 nM
Mus musculus [5]
  IC80: 1.2 nmol
HL-60
  EC50: 10 nM

## C/C(=C\c1ccc(C(=O)O)o1)c1cc2c(cc1C)C(C)(C)CCC2(C)C
[1]
  EC50: > 10000 nM
[2]
  EC50: 592 nM
[3]
  EC50: > 10000 nM
[6]
  EC50: > 10000 nM

## C/C(=C\c1ccc(C(=O)O)s1)c1cc2c(cc1C)C(C)(C)CCC2(C)C
[1]
  EC50: 23 nM
[2]
  EC50: 11 nM
[3]
  EC50: > 10000 nM
Mus musculus [4]
  IC50: 15 nM
Mus musculus [5]
  IC80: 5.4 nmol
[6]
  EC50: 37 nM
HL-60
  EC50: 5 nM

## C/C(=C\c1ccc(C(=O)O)cc1)c1ccc2c(c1)C(C)(C)CCC2(C)C
[2]
  EC50: > 10000 nM
Mus musculus [4]
  IC50: 0.06 nM
Mus musculus [5]
  IC80: 0.08 nmol
HL-60
  EC50: > 1000 nM
